# Bioassay records deposited in PubChem by Broad Institute.
# PvdQ acylase – P. aeruginosa PvdQ acylase inhibitors, primary screen, biochemical, fluorescence, plate reader and imaging, single point; PvdQ acylase [Pseudomonas aeruginosa LESB58]; purified PvdQ acylase; inhibition, % at 10 µM; 0.063% of 340,000 active; in the data active means inhibition above about 30%, passing the limit was not always enough; inconclusive means no clear call, values can overlap the other calls;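 further: 0% = vehicle neutral wells and 100% = reference inhibitor wells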
# Xi reactivation – activators of inactive X chromosome reactivation, primary screen, imaging, XiGFP fibroblasts, GFP high-content imaging, set 2 | XiGFP mouse fibroblasts, % GFP-positive cells imaging, 3 d; cells co-treated with 5-aza-dC sensitizer; scaled so ellipticine positive control = 100% | 0.055% of 360,000 active | activation, % at 7.58 µM;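 active means mean normalized replicate activation at least 10% and every replicate at or above 10%; inconclusive means only one of the two criteria met; inactive means mean below 10% and not all replicates reach 10%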;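 further: 0% = median of on-plate neutral control wells and 100% = ellipticine 6 µM median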
#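 Material: XiGFP fibroblasts, SV40-immortalized; Buffer or medium: DMEM containing 5-aza-dC; Compound dosing: single point; Times: 3 days compound exposure.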
# Ecoli rRNA inh – reduced GFP signal of wild-type E. coli, primary screen, bacterial rRNA inhibitor project, GFP/RFP fluorescence, OD600, single point | 1.6% of 350,000 active | E. coli WT GFP vs humanized-ribosome RFP mutants, 24 h; hits give low values; DMSO median 0, no signal -100 | GFP signal change (wild-type ribosome), % (test concentration not listed);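 active means significant combined selectivity score with lowered wild-type GFP, culture density cut under 30%, mutant RFP and density less affected; inactive means any of these conditions unmet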
# SR-BI uptake up – activators of SR-BI mediated DiI-HDL uptake, primary screen, ldlA[mSR-BI] CHO cells, DiI fluorescence | 3 h; 100 = double the neutral-control signal | activation, % at 12.5 µM | 0.096% of 320,000 active;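 active means mean replicate activation of at least 60% and every replicate at or above 60%; inconclusive means mean or all-replicate condition met, but not both; inactive means mean below 60% and not all replicates reaching 60%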;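 further: 0% = median plate neutral-control signal and 100% = twice that signal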
#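 Test system: SR-BI-overexpressing, LDLR-lacking CHO cells; Medium: Ham's F12 with 0.5% BSA, HEPES 25 mM, pH 7.4; Schedule: 3 h, 37 °C; Technique: bottom-read fluorescence, 550/595 nm.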
# dFosB activator – activators of delta FosB homodimer, primary screen, biochemical, fluorescence polarization, TAMRA-CDK5 oligo, single point. Protein FosB (Mus musculus), P13346. purified delta FosB; percent of positive-control signal above neutral wells. activation, % at 25 µM. 0.99% of 340,000 active;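 active means mean activation above about 17%, with every replicate also reaching it, limit read from the data, passing the limit was not always enough; inconclusive means only one of the two conditions met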
# SR-BI DiI inh – inhibitors of SR-BI mediated HDL lipid uptake, primary screen, ldlA[mSR-BI] cells, fluorescence, single point; Scavenger receptor class B member 1 (Mus musculus), Q61009; ldlA[mSR-BI] CHO cells, DiI-HDL uptake fluorescence, 3 h; inhibition, % at 12.5 µM; 0.96% of 320,000 active; AID 488896, 2010;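 active means mean replicate inhibition of at least 70% and a set share of replicates each scoring 70 or more; inconclusive means meets just one of the two criteria; inactive means fails both criteria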;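 further: 0% = median of neutral control wells and 100% = median of positive control wells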
# Target sequence (Q61009 whole entry, looked up): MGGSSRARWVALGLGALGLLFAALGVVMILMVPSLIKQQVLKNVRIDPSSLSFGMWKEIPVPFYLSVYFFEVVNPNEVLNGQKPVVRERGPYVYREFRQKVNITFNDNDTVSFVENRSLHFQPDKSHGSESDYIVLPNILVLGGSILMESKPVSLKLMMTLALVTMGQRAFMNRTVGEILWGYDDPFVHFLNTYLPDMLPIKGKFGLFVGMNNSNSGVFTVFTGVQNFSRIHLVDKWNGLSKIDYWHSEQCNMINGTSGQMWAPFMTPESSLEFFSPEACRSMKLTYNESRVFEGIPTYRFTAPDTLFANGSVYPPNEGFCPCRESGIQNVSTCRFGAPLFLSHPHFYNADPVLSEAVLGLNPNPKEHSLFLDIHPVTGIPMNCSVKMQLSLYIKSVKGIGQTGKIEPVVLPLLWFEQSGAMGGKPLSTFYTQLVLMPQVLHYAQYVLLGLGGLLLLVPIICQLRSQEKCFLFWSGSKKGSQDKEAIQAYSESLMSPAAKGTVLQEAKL
# Starred values were filed as active, the others as inactive; u = inconclusive; x = not tested or not shown. Only some compounds are listed: those with a hit (about 2.6% of all), similar ones and a draw of the others.
SMILES,PvdQ acylase,Xi reactivation,Ecoli rRNA inh,SR-BI uptake up,dFosB activator,SR-BI DiI inh
CC(=O)Nc1ccc(S(=O)(=O)Nc2cc(Cl)ccc2N2CCOCC2)cc1,-6.8,0.5,-8.1,-1.3,-12.3,1.3
COc1c(C)cccc1C(=O)NC(=S)Nc1cccc2nsnc12,3.9,0.6,7.9,15.0,-6.0,-15.0
O=C(O)/C=C/C(=O)Nc1nc(-c2ccc3ccccc3c2)cs1,-7.9,-0.2,-33.6*,-2.6,-4.2,2.6
Cc1cccc2c(=O)cc(C)n(CC(N)=O)c12,-18.6,0.0,-28.3*,16.0,-2.6,-16.0
COc1cccc(C(=O)NNC2=C(C(=O)C(F)(F)F)CCC2)c1,-12.6,0.0,x,-113.2,0.5,113.2*
NS(=O)(=O)c1cccc(NC(=O)CSc2nc3ccc(Cl)cc3[nH]2)c1,-21.3,0.0,-37.3*,-28.1,-8.9,28.1
O=C(CN1CCN(CC(=O)Nc2ccc(OCc3ccccc3)cc2)CC1)Nc1ccc(F)cc1,-13.0,x,-3.6,450.6*,-0.6,-450.6
CC(CN(C)Cc1ccccc1)OC(=O)c1cccc(F)c1 (configuration not stated),3.8,0.0,x,69.5*,2.1,-69.5
CCOc1ccc(C(=O)N2CCN(c3ccccc3)CC2)cc1,-7.0,0.0,-6.4,8.9,3.8,-8.9
O=C(N/N=C/c1cc(Br)cc(Br)c1O)c1cccc(N2CCCC2=O)c1,1.2,-1.3,12.5,-131.5,-16.5,131.5*
CC1(C(=O)NS(=O)(=O)c2ccccc2Cl)CCN1C(=O)C1(c2ccc(Cl)cc2)CCC1 (configuration not stated),x,0.0,-16.8*,x,x,x
COc1ccccc1N1CCN(C(=O)C(C)CS(=O)(=O)c2ccc3c(c2)NC(=O)CS3)CC1 (configuration not stated),-7.8,0.2,-3.4,-18.0,-0.5,18.0
COC(=O)c1ccc(CN2CCCC(CO)(Cc3ccccc3F)C2)cc1 (configuration not stated),-18.7,0.0,-20.0*,-7.2,1.5,7.2
CCOC(=O)c1nn(-c2ccc3ccccc3c2)cc1O,-0.5,16.9*,-15.4,11.7,-2.5,-11.7
COc1ccccc1N(CC(=O)NCCSCc1ccccc1)S(=O)(=O)c1ccc(C)cc1,-7.5,0.4,1.6,x,-8.2,x
O=C(Nc1ccc(F)cc1)N1CCN(C/C=C/c2ccccc2)CC1,-10.1,x,x,-7.2,-1.9,7.2
Cc1nc2ccc(Br)cc2c(=O)n1Cc1cccs1,-1.7,0.2,-31.8*,-6.9,-7.3,6.9
O=C(/C=C/c1ccccc1)CC(O)(c1ccccc1)C(F)(F)F (configuration not stated),-10.6,x,x,-18.4,-8.7,18.4
CO[C@H]1CN(C)C(=O)c2cc(NC(=O)NC(C)C)ccc2OC[C@H](C)N(Cc2ccccn2)C[C@@H]1C,x,0.0,5.5,x,x,x
CCCn1c(Sc2nnnn2-c2ccccc2)n[nH]c1=O,-13.4,x,x,79.6*,-5.1,-79.6
Cc1c(Cc2ccccc2)sc(NC(=O)C(C)(C)C)c1C(N)=O,8.9,-0.2,-29.9*,x,-11.2,x
O=C(NCc1ccccn1)C1CCN(S(=O)(=O)c2ccccc2F)CC1,-9.7,0.3,5.2,27.7,-1.2,-27.7
O=C(c1cccnc1)n1nc(NCc2ccccc2)nc1NCc1ccccc1,-2.4,2.4,-35.2*,x,-13.2,x
COc1ccc(OC)c2nc3c(C(=O)NCCN(C)C)cccc3nc12,4.9,0.3,-5.8,12.5,87.1*,-12.5
CCCC#Cc1ccc([C@H]2[C@@H](CO)N3C(=O)CN(C(=O)Nc4ccccc4F)C[C@@H]23)cc1,x,0.1,3.7,x,x,x
SMILES,PvdQ acylase,Xi reactivation,Ecoli rRNA inh,SR-BI uptake up,dFosB activator,SR-BI DiI inh
Nc1nc(N)nc(-c2ccc(Oc3ccccc3)cc2)n1,16.1,x,-34.0*,3.7,1.7,-3.7
Cn1c(=O)c2c(nc(NN=C3CCCCC3)n2C)n(C)c1=O,-5.2,0.0,23.1,10.4,-2.4,-10.4
COc1ccc(C(=O)Nc2ccccc2N2CCOCC2)cc1Br,-16.8,x,-30.0,-79.9,-5.7,79.9*
CC(C)NC(=O)Nc1ccc2c(c1)CC(=O)N([C@H](C)CO)C[C@H](C)[C@@H](CN(C)CC1CC1)O2,x,0.0,-1.3,x,x,x
Fc1ccc(Nc2nc(NCc3ccco3)c3ccccc3n2)cc1,-2.5,-0.1,-41.0*,-10.7,52.7*,10.7
COc1ccc2c3c([nH]c2c1)[C@@H](CO)NCC31CCN(C(=O)Nc2ccc(F)cc2)CC1,x,0.3,-6.9,x,x,x
CCOc1cc(/C=C2\SC(=Nc3ccccc3)N(c3ccccc3)C2=O)ccc1OCC(=O)O,-2.6,-0.1,-30.5*,-1.7,-2.7,1.7
O=C(c1ccc(F)cc1)C1CCN(Cc2cn[nH]c2-c2ccc(F)cc2)CC1,-21.9,0.1,x,-5.8,-3.8,5.8
COc1ccc2c(c1)c(C(C)=O)c(C)n2-c1ccccc1OC,-8.6,0.0,-35.6*,-31.6,-7.1,31.6
Cc1onc(-c2ccccc2)c1C(=O)Nc1ccc(OC(C)C)cc1,-6.9,0.1,-3.2,u,-5.3,-109.8
COc1ccccc1CNC(=O)c1ccc2c(=O)n3c(nc2c1)CCCCC3,-14.4,0.0,-31.7,-42.0,-8.2,42.0
O=C(COc1ccccc1)Nc1ccccc1N1CCN(c2ccc(F)cc2)CC1,-8.1,x,7.6,-80.0,0.4,80.0*
O=C(NNC(=O)c1ccc(Cl)cc1Cl)c1cnccn1,-8.1,0.0,-34.9*,0.4,3.6,-0.4
Cc1ccc(-c2noc(CCC(=O)Nc3ccccc3C)n2)cc1,-7.9,x,x,-20.1,2.3,20.1
NC(=O)c1ccc(-n2nc(C(F)(F)F)c3c2CCCC3)cc1,-8.4,-0.1,-13.8,-60.0,-4.4,60.0
CN1CC(c2ccccc2)Oc2ccccc2C1=S (configuration not stated),-20.1,-0.2,-36.2*,-3.9,3.0,3.9
Cc1c(CC(=O)NCCC(=O)O)c(=O)oc2cc3occ(-c4ccccc4)c3cc12,-15.6,0.2,-21.9,15.7,-19.8,-15.7
